Data from ChEMBL document CHEMBL1147105, “In vitro and in vivo activities of PD 0305970 and PD 0326448, new bacterial gyrase/topoisomerase inhibitors with potent antibacterial activities versus multidrug-resistant gram-positive and fastidious organism groups” (2007).
Values after ≈ are worked out from the molar mass of the structure shown. Active and inactive are the calls of the source.

Assays:
Streptococcus pneumoniae [1] = assay: Antibacterial activity against Streptococcus pneumoniae 7785; type: functional
Escherichia coli = assay: Antibacterial efficacy against Escherichia coli Vogel infected orally dosed CD1 mouse model; type: functional
Outline: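 Female CD1 mice, 6–8 weeks old (18–22 g), challenged intraperitoneally (0.5 ml) with ≥100 median lethal doses suspended in 20% hog gastric mucin. Single oral gavage dose at the time of challenge, in 0.5% methylcellulose. Untreated controls of 10 mice per group. PD50 (mg/kg), the dose protecting 50% of mice from lethal infection, calculated by probit analysis.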

Streptococcus pneumoniae [2] = assay: Bactericidal activity against Streptococcus pneumoniae SV1 at 0.008 ug/ml by time-kill study; type: functional, organism-based
Outline: (§1)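 Time-kill in 10 ml of cation-adjusted Mueller-Hinton broth with 3% lysed horse blood, without agitation. Multiples of MIC tested. Samples taken at 0, 2, 4, 6 and 24 h and plated on tryptic soy agar with 5% sheep blood after ≥250-fold dilution, detection limit 10 CFU/ml. Counts read after 24 h at 35°C. Bactericidal defined as a ≥3 log10 drop from the starting inoculum within 24 h.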

Streptococcus pyogenes [3] = assay: Bactericidal activity against Streptococcus pyogenes C203 at 2 ug/ml by time-kill study; type: functional, organism-based; outline: as §1
Enterococcus faecalis = assay: Antibacterial efficacy against Enterococcus faecalis MGH2 infected orally dosed CD1 mouse model; type: functional
Outline: (§2)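 Sepsis model in female CD1 mice (6–8 weeks, 18–22 g). Lethal i.p. challenge (0.5 ml) at ≥100 median lethal doses. Streptococci were given in Todd-Hewitt broth; other organisms were given with 20% hog gastric mucin. A single oral gavage dose (0.5 ml, in 0.5% methylcellulose) was given at the time of challenge. The PD50 (mg/kg) was calculated by probit analysis.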

Streptococcus pneumoniae [4] = assay: Bactericidal activity against Streptococcus pneumoniae SV1 at 2 ug/ml by time-kill study; type: functional, organism-based; outline: as §1
Streptococcus pyogenes [5] = assay: Bactericidal activity against Streptococcus pyogenes C203 at 0.008 ug/ml by time-kill study; type: functional, organism-based; outline: as §1
Staphylococcus aureus = assay: Antibacterial efficacy against methicillin-susceptible Staphylococcus aureus UC76 infected orally dosed CD1 mouse model; type: functional; details: UC76, po; for ED50: read-out: PD50; outline: as §2
Streptococcus pneumoniae [6] = assay: Antibacterial activity against Streptococcus pneumoniae 1-970-2 with gyrB Asp435Glu, Glu475Ala and parE Pro475Ser mutation; type: functional
Streptococcus pneumoniae [7] = assay: Antibacterial activity against Streptococcus pneumoniae 1-970-1 with gyrB Asp435Glu mutation; type: functional

| Compound | MIC (Streptococcus pneumoniae [1]) | MIC (Escherichia coli) | ED50 (Escherichia coli; read-out: PD50) | Activity (Streptococcus pneumoniae [2]) | Activity (Streptococcus pyogenes [3]) | MIC (Enterococcus faecalis) | ED50 (Enterococcus faecalis; read-out: PD50) | Activity (Streptococcus pneumoniae [4]) | Activity (Streptococcus pyogenes [5]) | MIC (Staphylococcus aureus) | ED50 (Staphylococcus aureus) | MIC (Streptococcus pneumoniae [6]) | MIC (Streptococcus pneumoniae [7]) |
| --- | --- | --- | --- | --- | --- | --- | --- | --- | --- | --- | --- | --- | --- |
| Cc1c(N2CC[C@@H]([C@H](C)N)C2)c(F)cc2c(=O)n(N)c(=O)n(C3CC3)c12 | 0.03 µg/mL (≈ 0.083 µM) | 1 µg/mL (≈ 2.77 µM) | 82 mg/kg | Active | Active | 0.125 µg/mL (≈ 0.346 µM) | 19 mg/kg | Active | Active | 0.06 µg/mL (≈ 0.166 µM) | 1.9 mg/kg | 0.125 µg/mL (≈ 0.346 µM) | 0.06 µg/mL (≈ 0.166 µM) |
| C[C@H]1COc2c(N3CCN(C)CC3)c(F)cc3c(=O)c(C(=O)O)cn1c23.C[C@H]1COc2c(N3CCN(C)CC3)c(F)cc3c(=O)c(C(=O)O)cn1c23.O [LEVOFLOXACIN] | – | – | – | – | – | 1 µg/mL | – | – | – | 0.125 µg/mL | 4.6 mg/kg | – | – |
